One assay deals with T1, Androgen receptor (Homo sapiens, UniProt P10275).
T1 sequence (P10275 whole entry): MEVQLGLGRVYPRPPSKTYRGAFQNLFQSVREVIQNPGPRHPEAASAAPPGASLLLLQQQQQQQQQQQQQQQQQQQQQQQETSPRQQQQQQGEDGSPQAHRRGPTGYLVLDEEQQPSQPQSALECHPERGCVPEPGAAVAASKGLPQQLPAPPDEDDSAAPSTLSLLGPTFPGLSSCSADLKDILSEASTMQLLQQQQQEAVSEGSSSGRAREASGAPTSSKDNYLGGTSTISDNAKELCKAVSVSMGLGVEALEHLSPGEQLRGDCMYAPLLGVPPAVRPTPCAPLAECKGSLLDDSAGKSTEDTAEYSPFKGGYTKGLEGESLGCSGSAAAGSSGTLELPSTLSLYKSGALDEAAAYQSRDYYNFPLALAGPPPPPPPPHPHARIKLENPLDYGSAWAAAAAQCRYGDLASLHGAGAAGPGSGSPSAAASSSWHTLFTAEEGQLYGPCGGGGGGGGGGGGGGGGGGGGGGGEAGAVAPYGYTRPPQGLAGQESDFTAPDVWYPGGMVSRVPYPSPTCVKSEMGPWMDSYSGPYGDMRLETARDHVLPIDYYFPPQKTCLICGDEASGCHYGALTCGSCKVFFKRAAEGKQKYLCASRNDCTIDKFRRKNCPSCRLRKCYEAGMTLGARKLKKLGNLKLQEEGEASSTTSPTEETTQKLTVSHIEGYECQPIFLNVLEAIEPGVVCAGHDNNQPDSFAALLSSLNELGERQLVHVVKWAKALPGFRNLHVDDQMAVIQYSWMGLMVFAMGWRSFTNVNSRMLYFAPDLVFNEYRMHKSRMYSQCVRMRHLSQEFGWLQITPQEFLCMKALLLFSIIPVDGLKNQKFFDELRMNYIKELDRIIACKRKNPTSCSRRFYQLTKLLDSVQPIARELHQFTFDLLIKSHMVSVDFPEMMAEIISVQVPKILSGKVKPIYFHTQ
As to the kind of experiment: Antagonist activity against androgen receptor (unknown origin).

The test system of assay [1] is CWR22R. As to the kind of experiment: Antiproliferative activity against human 22Rv1 cells after 96 hrs by Oncotest monolayer assay. The class given is functional, cell-based. The gist of the method:
(§1)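 Cells from exponential-phase cultures seeded at 8000-12,000 cells/well, left 24 h to recover, then given compound at 10 concentrations in half-log steps up to 100 µM, in triplicate. After 96 h total exposure, wells were PBS-washed and stained with 7 µg/ml propidium iodide plus 0.1% Triton X-100 for 1-2 h at room temperature. Fluorescence (ex 530/em 620 nm) was read. Absolute IC50 was obtained by non-linear regression.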

The next assay relates to MCF7. As to the kind of experiment: Antiproliferative activity against human MCF7 cells after 96 hrs by Oncotest monolayer assay. The class given is functional, cell-based. The gist of the method:
as §1

Assay [2] relates to CWR22R. As to the kind of experiment: Potency index, ratio IC50 of bicalutamide to IC50 of compound for antiproliferative activity against human 22Rv1 cells. In kind it is functional.
In assay [3] the test system is CWR22R. The assay is described as follows: Potency index, ratio IC50 of enzalutamide to IC50 of compound for antiproliferative activity against human 22Rv1 cells. In kind it is functional.
Setting [4] is: Homo sapiens, 22Rv1, 96 h, read-out: IC50.
Where [5] appears, read: Homo sapiens, MCF7, 96 h, read-out: IC50.

Structures are written as SMILES.

By IC50 is commonly meant the concentration needed to halve the response being measured.

For `Cc1cc(=O)oc2cc(OCC(=O)c3ccc(F)cc3)ccc12`, the IC50 result is “Not Active” on Androgen receptor, greater than 100 µM with CWR22R [1] (setting [4]) and greater than 100 µM with MCF7 (setting [5]).

In the case of `O=C(COc1ccc2c(C(F)(F)F)cc(=O)oc2c1)c1ccccc1`, the IC50 result against Androgen receptor, in the assay on CWR22R [1] (cwr22r) and in the assay on MCF7 (mcf7) was “Not Active” in each case.

On to `COc1ccc(C(=O)COc2ccc3c(C)cc(=O)oc3c2)cc1`, for which the IC50 result against Androgen receptor is “Not Active”; with CWR22R [1] (setting [4]), greater than 100 µM; with MCF7 (setting [5]), greater than 100 µM.

For `Cc1cc(=O)oc2cc(OCC(=O)c3ccccc3C(F)(F)F)ccc12`, the “Ratio IC50” value with CWR22R [2] was 2. In addition, the results for the IC50 with CWR22R [1] (setting [4]) and in the assay with MCF7 (setting [5]) were 20.4 µM and 43.2 µM, respectively.

Take `COc1cccc(C(=O)COc2ccc3c(C(F)(F)F)cc(=O)oc3c2)c1`: the IC50 entry at Androgen receptor, in the assay on CWR22R [1] (cwr22r) and with MCF7 (mcf7) was “Not Active” throughout.

Turning to `Cc1ccc(C(=O)COc2ccc3c(C)cc(=O)oc3c2)cc1`, the IC50 result was “Not Active” at Androgen receptor, greater than 100 µM in the assay on CWR22R [1] (setting [4]) and greater than 100 µM with MCF7 (setting [5]).

For `O=C(COc1ccc2c(C(F)(F)F)cc(=O)oc2c1)c1cc(C(F)(F)F)cc(C(F)(F)F)c1`, the IC50 result at Androgen receptor, in the assay with CWR22R [1] (cwr22r) and in the assay on MCF7 (mcf7) was “Not Active” throughout.

As to `Cc1cc(=O)oc2cc(OCC(=O)c3ccc4ccccc4c3)ccc12`, the IC50 result on Androgen receptor was “Not Active”; in the assay on CWR22R [1] (setting [4]), greater than 100 µM; in the assay on MCF7 (setting [5]), greater than 100 µM.

Turning to `COc1ccc(C(=O)COc2ccc3c(C(F)(F)F)cc(=O)oc3c2)cc1`, the IC50 result on Androgen receptor, in the assay with CWR22R [1] (cwr22r) and in the assay on MCF7 (mcf7) was “Not Active” each time.

Turning to `Cc1cc(=O)oc2cc(OCC(=O)c3cc(C(F)(F)F)cc(C(F)(F)F)c3)ccc12`, the “Ratio IC50” value in the assay with CWR22R [2] is 50; in the assay with CWR22R [3] it was greater than 30. The IC50 was found to be 0.93 µM with CWR22R [1] (setting [4]) and 0.47 µM in the assay with MCF7 (setting [5]).

Turning to `O=C(COc1ccc2c(C(F)(F)F)cc(=O)oc2c1)c1ccc(OC(F)(F)F)cc1`, the half-maximal inhibitory concentration (IC50) entry against Androgen receptor, in the assay on CWR22R [1] (cwr22r) and in the assay with MCF7 (mcf7) was “Not Active” each time.

On to `Cc1ccc(C(=O)COc2ccc3c(C(F)(F)F)cc(=O)oc3c2)cc1`, for which the IC50 entry at Androgen receptor, with CWR22R [1] (cwr22r) and in the assay on MCF7 (mcf7) was “Not Active” each time.

For the compound `CC(C)(C)C(=O)COc1ccc2c(C(F)(F)F)cc(=O)oc2c1`, the half-inhibitory concentration (IC50) entry against Androgen receptor, in the assay on CWR22R [1] (cwr22r) and in the assay with MCF7 (mcf7) was “Not Active” each time.

Regarding `O=C(COc1ccc2c(C(F)(F)F)cc(=O)oc2c1)c1ccc(C(F)(F)F)cc1`, the IC50 entry against Androgen receptor, in the assay on CWR22R [1] (cwr22r) and with MCF7 (mcf7) was “Not Active” each time.

`O=C(COc1ccc2c(C(F)(F)F)cc(=O)oc2c1)c1cccc(C(F)(F)F)c1`: the IC50 entry at Androgen receptor, in the assay with CWR22R [1] (cwr22r) and in the assay with MCF7 (mcf7) was “Not Active” each time.

Regarding `Cc1cc(=O)oc2cc(OCC(=O)c3ccc(C(F)(F)F)cc3)ccc12`, the IC50 result is “Not Active” on Androgen receptor, greater than 100 µM in the assay on CWR22R [1] (setting [4]) and greater than 100 µM with MCF7 (setting [5]).

`Cc1cc(=O)oc2cc(OCC(=O)c3ccc(OC(F)(F)F)cc3)ccc12`: the IC50 result was “Not Active” against Androgen receptor, greater than 100 µM with CWR22R [1] (setting [4]) and greater than 100 µM in the assay with MCF7 (setting [5]).

Regarding `Cc1cc(=O)oc2cc(OCC(=O)c3ccc4c(c3)OCCCO4)ccc12`, the concentration for half-maximal inhibition (IC50) entry on Androgen receptor is “Not Active”; in the assay with CWR22R [1] (setting [4]) it was greater than 100 µM; in the assay with MCF7 (setting [5]), greater than 100 µM.

For `Cc1cc(=O)oc2cc(OCC(=O)C(C)(C)C)ccc12`, the IC50 on Androgen receptor (read-out: IC50) amounted to 3.76 µM.

Regarding `O=C(COc1ccc2c(C(F)(F)F)cc(=O)oc2c1)c1ccc2c(c1)OCCCO2`, the IC50 entry on Androgen receptor, in the assay with CWR22R [1] (cwr22r) and in the assay with MCF7 (mcf7) was “Not Active” in each case.

For `CCOC(=O)C(CC)Oc1ccc2c(C)cc(=O)oc2c1` (configuration not stated), the IC50 on Androgen receptor (read-out: IC50) was 5 µM.

As for `O=C(COc1ccc2c(C(F)(F)F)cc(=O)oc2c1)c1ccccc1C(F)(F)F`, the IC50 result against Androgen receptor, in the assay with CWR22R [1] (cwr22r) and in the assay on MCF7 (mcf7) was “Not Active” throughout.

Turning to `O=C(COc1ccc2c(C(F)(F)F)cc(=O)oc2c1)c1ccc2ccccc2c1`, the IC50 entry on Androgen receptor, in the assay with CWR22R [1] (cwr22r) and in the assay with MCF7 (mcf7) was “Not Active” throughout.

For the compound `COc1cccc(C(=O)COc2ccc3c(C)cc(=O)oc3c2)c1`, the concentration for half-maximal inhibition (IC50) with CWR22R [1] (setting [4]) worked out at 8.41 µM; in the assay on MCF7 (setting [5]), 2.21 µM.

Regarding `CNC(=O)c1ccc(N2C(=S)N(c3ccc(C#N)c(C(F)(F)F)c3)C(=O)C2(C)C)cc1F` [ENZALUTAMIDE], in the assay on CWR22R [1] (setting [4]), the IC50 amounted to 31.8 µM.

Regarding `CC(C)(C)c1ccc(C(=O)COc2ccc3c(C(F)(F)F)cc(=O)oc3c2)cc1`, the IC50 result against Androgen receptor, in the assay with CWR22R [1] (cwr22r) and with MCF7 (mcf7) was “Not Active” throughout.

Turning to `O=C(COc1ccc2c(C(F)(F)F)cc(=O)oc2c1)c1ccc(F)cc1`, the IC50 result against Androgen receptor, in the assay with CWR22R [1] (cwr22r) and in the assay on MCF7 (mcf7) was “Not Active” in each case.

Take `CC(O)(CS(=O)(=O)c1ccc(F)cc1)C(=O)Nc1ccc(C#N)c(C(F)(F)F)c1` (configuration not stated) [BICALUTAMIDE]: in the assay on CWR22R [1] (setting [4]), the IC50 turned out to be 46.2 µM.

For `Cc1cc(=O)oc2cc(OCC(=O)c3cccc(C(F)(F)F)c3)ccc12`, the IC50 result against Androgen receptor is “Not Active”; in the assay on CWR22R [1] (setting [4]), greater than 100 µM; with MCF7 (setting [5]), 38.4 µM.

As to `Cc1cc(=O)oc2cc(OCC(=O)c3ccccc3)ccc12`, the IC50 result is “Not Active” against Androgen receptor, greater than 100 µM with CWR22R [1] (setting [4]) and greater than 100 µM in the assay on MCF7 (setting [5]).

On to `N#Cc1ccc(C(=O)COc2ccc3c(C(F)(F)F)cc(=O)oc3c2)cc1`, for which the IC50 entry on Androgen receptor, with CWR22R [1] (cwr22r) and in the assay with MCF7 (mcf7) was “Not Active” in each case.

Regarding `Cc1cc(=O)oc2cc(OCC(=O)c3ccc(C(C)(C)C)cc3)ccc12`, the “Ratio IC50” value in the assay with CWR22R [2] worked out at 2. Further, the IC50 in the assay with CWR22R [1] (setting [4]) turned out to be 22.3 µM; in the assay on MCF7 (setting [5]), 20.7 µM.

On to `Cc1cc(=O)oc2cc(OC(C)C(=O)c3ccccc3)ccc12` (configuration not stated), for which the half-inhibitory concentration (IC50) at Androgen receptor (read-out: IC50) was 5.09 µM.

With `Cc1cc(=O)oc2cc(OCC(=O)c3ccc(C#N)cc3)ccc12`, the IC50 entry on Androgen receptor is “Not Active”; in the assay on CWR22R [1] (setting [4]), greater than 100 µM; in the assay with MCF7 (setting [5]), greater than 100 µM.
